Xi reactivation: activators of inactive X chromosome reactivation, primary screen, imaging, XiGFP fibroblasts, GFP high-content imaging, set 2 | 360,000 compounds, 0.055% hits | XiGFP mouse fibroblasts, % GFP-positive cells imaging, 3 d; cells co-treated with 5-aza-dC sensitizer; scaled so ellipticine positive control = 100% | activation, % at 7.58 µM;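 active = mean normalized replicate activation at least 10% and every replicate at or above 10%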;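 note: 0% = median of on-plate neutral control wells and 100% = ellipticine 6 µM median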
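Material: SV40-immortalized XiGFP fibroblast cells, line 68-5-11 | Buffer or medium: DMEM containing 5-aza-dC | Dosing: One concentration, pinned | Times: 3 d treatment, 15 min room-temperature fixation | Controls: Ellipticine 6 µM positive control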
NadD block: inhibitors of S. aureus NadD, primary screen, biochemical, colorimetric, uHTS. purified NadD enzyme, colorimetric absorbance read-out. inhibition, % at 20 µM. AID 602399, 2012. 360,000 compounds, 0.78% hits. Nicotinate-nucleotide adenylyltransferase NadD (Staphylococcus aureus N315); in the data active = inhibition above about 26%
ABHD5 PLIN5 PPI: ABHD5-PLIN5 interaction inhibitors, primary screen, cell lysate, split luciferase complementation, luminescence; Split G. princeps luciferase complementation, 4 h; inhibition, % at 4 µM; 360,000 compounds, 0.78% hits; AID 602281, 2012;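 active = inhibition above the mean inhibition across every tested compound plus 3 SD, cut at about 22% in these data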;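 note: 0% = DMSO only wells and the 100% control is not disclosed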
Rin1 Abl inh: inhibitors of Rin1-Abl protein binding, primary screen, biochemical, TR-FRET. Tyrosine-protein kinase ABL1 (Homo sapiens) + Ras and Rab interactor 1 (Homo sapiens), …. inhibition, % at 7.35 µM. 360,000 compounds, 0.4% hits. AID 588664, 2011; in the data active = inhibition above about 5%, passing the limit was not always enough
Rpn11 block: Rpn11 (PSMD14) deubiquitinase inhibitors, primary screen, biochemical, fluorescence polarization, uHTS. AID 588493, 2011. inhibition, % at 20 µM. 26S proteasome non-ATPase regulatory subunit 14 (Homo sapiens), O00487. 360,000 compounds, 0.59% hits. human 26S proteasome, Ub4-pepOG fluorescence polarization; 20S core pre-blocked with epoxomicin;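 active = inhibition at 20 µM, scaled to each plate's controls, above about 33%, limit read from the data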
ABHD5-PLIN5 conf: ABHD5-PLIN5 interaction inhibitors, confirmation, biochemical, luminescence; AID 651612, 2012; shares compounds with ABHD5 PLIN5 PPI; inhibition, % at 4 µM; 2,200 compounds, 67% hits; in the data active = inhibition above about 23%;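 note: 0% = DMSO vehicle wells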
HNF4 split-luc: HNF4 dimerization inhibitors, counter-screen for ABHD5-PLIN5 interaction inhibitor project, biochemical, split-luciferase complementation, luminescence; shares compounds with ABHD5 PLIN5 PPI; inhibition, % at 4 µM; 2,200 compounds, 77% hits; AID 651674, 2012;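 active = mean inhibition across replicate wells exceeding the computed hit threshold, cut at about 13% in these data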;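 note: light from luciferase halves that rejoin when HNF4 fusion proteins dimerize; 0% = DMSO only wells and the 100% control is not given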
Target sequence (P41235 whole entry, looked up, the tested form may be a part): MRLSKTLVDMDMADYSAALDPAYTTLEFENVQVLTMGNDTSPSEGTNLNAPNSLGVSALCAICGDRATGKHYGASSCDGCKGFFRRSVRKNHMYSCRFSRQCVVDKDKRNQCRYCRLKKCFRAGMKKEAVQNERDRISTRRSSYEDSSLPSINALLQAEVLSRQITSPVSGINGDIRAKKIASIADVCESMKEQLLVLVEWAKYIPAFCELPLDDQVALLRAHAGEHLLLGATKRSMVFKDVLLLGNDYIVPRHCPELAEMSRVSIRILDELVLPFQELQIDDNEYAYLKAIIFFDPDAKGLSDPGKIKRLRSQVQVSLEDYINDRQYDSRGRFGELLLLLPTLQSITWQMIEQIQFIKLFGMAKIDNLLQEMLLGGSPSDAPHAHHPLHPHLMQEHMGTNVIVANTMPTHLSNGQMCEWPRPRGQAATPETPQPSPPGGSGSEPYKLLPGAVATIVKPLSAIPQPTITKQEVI
An asterisk follows results filed as active; . = not tested or not shown. Compounds with a hit are over-represented: about 1.9% of the library has one in this group of screens.

SMILES	Xi reactivation	NadD block	ABHD5 PLIN5 PPI	Rin1 Abl inh	Rpn11 block	ABHD5-PLIN5 conf	HNF4 split-luc
Cc1ccc(S(=O)(=O)N(C)CC(=O)Nc2nc3ccccc3s2)cc1	.	-4	-4	-2	-12	.	.
O=C(CSC(=S)N1CCOCC1)Nc1nc(-c2ccccc2)c(-c2ccccc2)o1	.	15	-1	4	5	.	.
Cc1cc(C)n2c(SCC(O)=C(C#N)c3nc4ccccc4[nH]3)nnc2n1	0	25	-3	4	28	.	.
COc1ccc(NS(=O)(=O)c2ccc(C)c(C(=O)NCCCN3CCCC3=O)c2)cc1	0	-7	23*	3	-1	4	3
CC(=O)N[C@H]1CC[C@@H](CCNC(=O)C2CCCC2)O[C@@H]1CO	0	.	.	.	.	.	.
Cc1cc(NN=Cc2ccccn2)nc2ccccc12	0	.	.	.	.	.	.
Cc1cc(S(=O)(=O)c2ccc([N+](=O)[O-])cn2)ccc1Br	0	0	16	-5	2	.	.
COc1cc(OC)c(C#N)c(S(=O)(=O)Cc2ccccc2)c1	.	2	0	0	2	.	.
CCCCC(=O)NC(c1ccc(N(C)C)cc1)c1ccc2cccnc2c1O (stereo unspecified)	1	6	23*	2	23	17	4
CCCCCNC(=O)C(c1ccncc1)n1c(=O)c(-c2ccco2)nc2ccccc21 (stereo unspecified)	0	.	58*	.	.	35*	15*
C[C@@H]1CCCCO[C@H](CN(C)C(=O)C2CCCCC2)[C@@H](C)CN([C@@H](C)CO)C(=O)c2cc(NC(=O)Nc3ccc(F)cc3)ccc2O1	0	.	.	.	.	.	.
CCN(CC)c1ccc(N=Nc2nn(C)c(C)c2[N+](=O)[O-])cc1	0	2	25*	-20	4	29*	33*
CCOc1cc(/C=C2\C(=O)N(Cc3ccc(C)cc3)C(C)=C2C(=O)OC)ccc1O	.	-4	23*	1	3	50*	39*
O=c1c2ccccc2sn1-c1ccc(Cl)cc1	0	2	48*	0	7	76*	118*
O=C(c1ccccc1)c1cc(Cl)ccc1N1C(=O)C=CC1=O	3	7	38*	-3	14	47*	98*
CCOC(=O)N1CCN(C(=O)CSc2nc3c(cnn3-c3ccccc3)c(=O)[nH]2)CC1	0	-6	-2	4	5	.	.
C[C@@H]1CC=CCCNC(=O)[C@H](C)N(C)C(=O)c2ccccc2O1 (mixture of isomers)	0	.	.	.	.	.	.
C[C@@H]1CN([C@@H](C)CO)C(=O)c2cc(NC(=O)c3ccncc3)ccc2O[C@H]1CN(C)C(=O)Nc1ccc(C(F)(F)F)cc1	-1	.	.	.	.	.	.
O=C(NCCc1nnc2ccc(NCc3ccccc3Cl)nn12)c1ccccc1	0	-1	52*	-3	0	6	4
CN(C)CCC(=O)N1C/C(=C/c2ccccc2)C(=O)/C(=C\c2ccccc2)C1	0	-7	96*	3	0	103*	106*
CCS(=O)(=O)N1CCC2(CC1)CN(C(=O)NC(C)C)[C@H](CO)c1c2c2ccc(OC)cc2n1C	0	.	.	.	.	.	.
CC1(C)CC(=O)C2=C(C1)OC1=C(C(=O)CC(C)(C)C1)C2c1ccc(O)cc1O	.	12	87*	1	-1	102*	108*
O=C(C[C@H]1CC[C@H]2[C@@H](COC[C@@H](O)CN2S(=O)(=O)c2ccc(Oc3ccccc3)cc2)O1)NC1CCC1	0	.	.	.	.	.	.
Cc1cc(C)n2nc(SCc3nnc(SCc4ccccc4C)s3)nc2n1	.	-2	2	0	-1	.	.
COc1ccc2c3c([nH]c2c1)[C@H](CO)N(C(=O)Nc1c(C)noc1C)CC31CN(CC2CC2)C1	0	.	.	.	.	.	.
SMILES	Xi reactivation	NadD block	ABHD5 PLIN5 PPI	Rin1 Abl inh	Rpn11 block	ABHD5-PLIN5 conf	HNF4 split-luc
COC(=O)c1ccc(O)cc1	0	1	2	0	-1	.	.
O=C1/C(=C\c2ccc(Cl)cc2)CCC1CNc1ccc(Cl)cc1 (stereo unspecified)	0	10	37*	4	14	60*	80*
CC1(C)COC(/C=C/c2cccc([N+](=O)[O-])c2)=N1	0	0	29*	1	-1	46*	49*
COc1ccc(NC(=O)CCc2nnc3ccc(NCc4ccco4)nn23)cc1OC	0	2	34*	1	4	12	13*
O=C(c1ccc(-c2ccc([N+](=O)[O-])cc2)o1)N1CCCCCCC1	0	9	39*	4	-2	42*	33*
Cc1ccc(C(=O)CC(C(=O)O)n2cnc([N+](=O)[O-])n2)cc1 (stereo unspecified)	0	0	55*	-2	3	29*	58*
Oc1ccc(CN2CCCCC2)c2cccnc12	.	3	-8	2	1	.	.
O=C(CSCc1nc2scc(-c3cccs3)c2c(=O)[nH]1)Nc1ccccn1	0	0	-1	-2	22	.	.
O=C(C[C@H]1CC[C@@H](NS(=O)(=O)c2ccccc2)[C@H](CO)O1)N1CCC(Cc2ccccc2)CC1	0	.	.	.	.	.	.
O=C1CN(S(=O)(=O)c2ccccc2)C[C@@H]2[C@H](c3ccc(C#Cc4ccccc4)cc3)[C@H](CO)N12	0	.	.	.	.	.	.
CN(C)C(=O)COc1ccc(C(=O)/C=C/c2cccnc2)cc1	0	4	28*	0	2	52*	46*
CO[C@H]1CN(C)C(=O)c2cc(NC(=O)C3CC3)ccc2OC[C@H](C)N(C(=O)C2CCCCC2)C[C@@H]1C	0	.	.	.	.	.	.
COc1ccc(OC)c2c1C(=O)C(Cl)=C(Cl)C2=O	8	-1	93*	1	-6	104*	111*
COc1ccc(-c2ccc(CCC(=O)O)o2)cc1	0	-1	60*	2	3	14	64*
